Key:
Assay type in all cases: functional
IGROV-1 = test: Growth inhibition of human IGROV1 cells after 48 hrs by SRB assay; conditions: IGROV-1, 48 h
Procedure, shortened: (§1)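 NCI-60 panel protocol with adherent lines. Cells were seeded at 5,000–40,000 cells/well, depending on doubling time, and pre-incubated 24 h at 37 °C, 5% CO₂. Time-zero plates were TCA-fixed at drug addition. Drugs were dissolved in DMSO and exposed for 48 h. Cells were fixed with cold TCA (final 10%) for 60 min at 4 °C, stained with 0.4% SRB in 1% acetic acid for 10 min, solubilized with 10 mM trizma base, and read at A515.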

TK-10 = test: Growth inhibition of human TK10 cells after 48 hrs by SRB assay; conditions: TK-10, 48 h
Procedure, shortened: (§2)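 NCI 60-cell panel, five-dose format: cells plated at 5,000–40,000/well by doubling time, preincubated 24 h at 37 °C, 5% CO2; time-zero plates TCA-fixed. Compound dissolved in DMSO, five concentrations (0.01, 0.1, 1, 10, 100 µM) plus control, 48 h. Cells fixed with cold TCA, stained with 0.4% SRB in 1% acetic acid, bound dye solubilized in 10 mM trizma base, absorbance at 515 nm. GI50 taken from [(Ti–Tz)/(C–Tz)]×100 = 50.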

SNB-19 = test: Growth inhibition of human SNB19 cells after 48 hrs by SRB assay; conditions: SNB-19, 48 h; procedure, shortened: as §1
EKVX = test: Growth inhibition of human EKVX cells after 48 hrs by SRB assay; procedure, shortened: as §1
COLO 205 = test: Growth inhibition of human COLO205 cells after 48 hrs by SRB assay; conditions: COLO 205, 48 h; procedure, shortened: as §1
RXF 393 = test: Growth inhibition of human […] cells after 48 hrs by SRB assay; conditions: RXF 393, 48 h; procedure, shortened: as §1
CCRF-CEM = test: Growth inhibition of human CCRF-CEM cells after 48 hrs by SRB assay
Procedure, shortened: (§3)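 Suspension leukemia lines were run in the NCI-60 SRB format. Cells were plated at 5,000–40,000 cells/well and pre-incubated 24 h at 37 °C, 5% CO₂, with time-zero plates fixed at drug addition. Drug exposure in DMSO-derived dilutions lasted 48 h. Settled cells were fixed with 80% TCA (final 16%), stained with 0.4% SRB, solubilized in 10 mM trizma base, and read at 515 nm. Percent growth was taken relative to the time-zero and control readings.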

T47D = test: Growth inhibition of human T47D cells after 48 hrs by SRB assay; procedure, shortened: as §2
M14 = test: Growth inhibition of human M14 cells after 48 hrs by SRB assay; conditions: M14, 48 h; procedure, shortened: as §1
UACC-257 = test: Growth inhibition of human UACC257 cells after 48 hrs by SRB assay; conditions: UACC-257, 48 h; procedure, shortened: as §2
NCI-H23 = test: Growth inhibition of human NCI-H23 cells after 48 hrs by SRB assay; conditions: NCI-H23, 48 h; procedure, shortened: as §1
UO-31 = test: Growth inhibition of human UO31 cells after 48 hrs by SRB assay; conditions: UO-31, 48 h; procedure, shortened: as §2
786-0 = test: Growth inhibition of human 786-0 cells after 48 hrs by SRB assay; conditions: 786-0, 48 h; procedure, shortened: as §1
SNB-75 = test: Growth inhibition of human SNB75 cells after 48 hrs by SRB assay; conditions: SNB-75, 48 h; procedure, shortened: as §1
SR = test: Growth inhibition of human SR cells after 48 hrs by SRB assay; procedure, shortened: as §2
U-251 = test: Growth inhibition of human U251 cells after 48 hrs by SRB assay; conditions: U-251, 48 h; procedure, shortened: as §2
KM12 = test: Growth inhibition of human KM12 cells after 48 hrs by SRB assay; conditions: KM12, 48 h; procedure, shortened: as §1
SK-MEL-5 = test: Growth inhibition of human SK-MEL-5 cells after 48 hrs by SRB assay; conditions: SK-MEL-5, 48 h; procedure, shortened: as §1
HL-60(TB) = test: Growth inhibition of human HL-60(TB) cells after 48 hrs by SRB assay; conditions: HL-60, 48 h
Procedure, shortened: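 NCI-60 protocol: cells seeded at 5,000–40,000/well by doubling time and preincubated 24 h at 37 °C, 5% CO2. Drug, dissolved in DMSO, was added at one dose (10^-5 M) or five 10-fold dilutions, then incubated 48 h. Suspension cells were fixed with 80% TCA (final 16%) and stained with 0.4% SRB, read at 515 nm. GI50 was derived from percentage growth versus time-zero and control.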

RPMI-8226 = test: Growth inhibition of human RPMI8226 cells after 48 hrs by SRB assay; conditions: RPMI-8226, 48 h; procedure, shortened: as §3
NCI-H460 = test: Growth inhibition of human NCI-H460 cells after 48 hrs by SRB assay; conditions: NCI-H460, 48 h; procedure, shortened: as §1
SN12C = test: Growth inhibition of human SN12C cells after 48 hrs by SRB assay; procedure, shortened: as §1
K562 = test: Growth inhibition of human K562 cells after 48 hrs by SRB assay; conditions: K562, 48 h; procedure, shortened: as §3
OVCAR-8 = test: Growth inhibition of human OVCAR8 cells after 48 hrs by SRB assay; conditions: OVCAR-8, 48 h; procedure, shortened: as §1
UACC-62 = test: Growth inhibition of human UACC62 cells after 48 hrs by SRB assay; conditions: UACC-62, 48 h; procedure, shortened: as §2
[1] = read-out: LC50 (the source's name)

`COc1ccc(C2CC(c3nc4ccccc4[nH]3)=NN2c2ccccc2)cc1OC` (stereo not given) showed a GI50 (IGROV-1) of 0.92 µM, a TGI (IGROV-1) of 19.1 µM and a CC50 (IGROV-1; [1]) of over 100 µM. It also gave a GI50 (TK-10) of 15.7 µM, a TGI (TK-10) of 65.9 µM and a CC50 (TK-10; [1]) of over 100 µM. For the same molecule, the GI50 (SNB-19) was 26.6 µM, the TGI (SNB-19) was over 100 µM and the CC50 (SNB-19; [1]) was over 100 µM. It also gave a GI50 (EKVX) of 9.83 µM, a TGI (EKVX) of over 100 µM and a CC50 (EKVX; [1]) of over 100 µM. The GI50 (COLO 205) was 9.88 µM, the TGI (COLO 205) was 33.2 µM and the CC50 (COLO 205; [1]) was over 100 µM. For the same molecule, the GI50 (RXF 393) was 13.4 µM, the TGI (RXF 393) was 36.1 µM and the CC50 (RXF 393; [1]) was 97 µM. For the same molecule, the GI50 (CCRF-CEM) was 2.23 µM, the TGI (CCRF-CEM) was 6.82 µM and the CC50 (CCRF-CEM; [1]) was 88.7 µM. It also gave a GI50 (T47D) of 3.09 µM, a TGI (T47D) of 51.1 µM and a CC50 (T47D; [1]) of over 100 µM. It also gave a GI50 (M14) of 16.1 µM, a TGI (M14) of over 100 µM and a CC50 (M14; [1]) of over 100 µM. It also gave a GI50 (UACC-257) of 77.1 µM, a TGI (UACC-257) of over 100 µM and a CC50 (UACC-257; [1]) of over 100 µM. It also gave a GI50 (NCI-H23) of 16 µM, a TGI (NCI-H23) of over 100 µM and a CC50 (NCI-H23; [1]) of over 100 µM. For the same molecule, the GI50 (UO-31) was 2.2 µM, the TGI (UO-31) was 39.8 µM and the CC50 (UO-31; [1]) was over 100 µM. The GI50 (786-0) was 24.2 µM, the TGI (786-0) was over 100 µM and the CC50 (786-0; [1]) was over 100 µM. The GI50 (SNB-75) was 11 µM, the TGI (SNB-75) was 47.4 µM and the CC50 (SNB-75; [1]) was over 100 µM. For the same molecule, the GI50 (SR) was over 100 µM, the TGI (SR) was over 100 µM and the CC50 (SR; [1]) was over 100 µM. The GI50 (U-251) was 7.67 µM, the TGI (U-251) was 80.2 µM and the CC50 (U-251; [1]) was over 100 µM. The GI50 (KM12) was 5.14 µM, the TGI (KM12) was 19.5 µM and the CC50 (KM12; [1]) was 52.2 µM. The GI50 (SK-MEL-5) was 2.62 µM, the TGI (SK-MEL-5) was 15.1 µM and the CC50 (SK-MEL-5; [1]) was 67.6 µM. For the same molecule, the GI50 (HL-60(TB)) was over 100 µM, the TGI (HL-60(TB)) was over 100 µM and the CC50 (HL-60(TB); [1]) was over 100 µM. The GI50 (RPMI-8226) was 2.76 µM, the TGI (RPMI-8226) was 10.3 µM and the CC50 (RPMI-8226; [1]) was 76.6 µM. It also gave a GI50 (NCI-H460) of 13.6 µM, a TGI (NCI-H460) of 40 µM and a CC50 (NCI-H460; [1]) of over 100 µM. The GI50 (SN12C) was 17.3 µM, the TGI (SN12C) was over 100 µM and the CC50 (SN12C; [1]) was over 100 µM. For the same molecule, the GI50 (K562) was over 100 µM, the TGI (K562) was over 100 µM and the CC50 (K562; [1]) was over 100 µM. The GI50 (OVCAR-8) was 19.9 µM, the TGI (OVCAR-8) was over 100 µM and the CC50 (OVCAR-8; [1]) was over 100 µM. The GI50 (UACC-62) was 2.59 µM, the TGI (UACC-62) was over 100 µM and the CC50 (UACC-62; [1]) was over 100 µM.

Source: ChEMBL document CHEMBL1154686, “Pyrazoline bearing benzimidazoles: search for anticancer agent” (2010)
